# Assay results of several laboratories.
Structure (SMILES),organism,test,system,setting,quantity,result
O=c1c2ccccc2nc(/C=C/c2ccc3c(c2)OCO3)n1-c1cccc(O)c1,Enterococcus faecium,"microbial growth, broth dilution",NCTC7171,,MIC,> 128 µg/mL
COC(=O)c1cc(-c2cccc(NC(=S)Nc3ccc(C)cc3)c2)on1,Mycobacteroides chelonae,"microbial growth, broth dilution",ATCC35752,48 h,MIC,> 64 µg/mL
O=c1c2ccccc2[se]n1-c1ccccc1,Trypanosoma brucei,parasite growth,,blood stage,EC50,2970 nM
CCC(=O)N1CCN(c2ccc(-n3c(=O)ccc4cnc5ccc(-c6cnc7ccccc7c6)cc5c43)cc2C(F)(F)F)CC1,Plasmodium berghei,"parasite growth, luciferase",human,liver stage,IC50,410 nM
CCOC(=O)c1cc(-c2cccc(NC(=O)Nc3ccc(Cl)c(Cl)c3)c2)on1,Mycobacteroides chelonae,"microbial growth, broth dilution",ATCC35752,48 h,MIC,> 64 µg/mL
Cc1cc(C2CCCCC2)n(O)c(=O)c1,Candida albicans,microbial growth,ATCC90028,,MIC80,1.9 µM
Nc1cccc(-n2c(/C=C/c3ccc(F)cc3)nc3ccccc3c2=O)c1,Enterococcus faecium,"microbial growth, broth dilution",NCTC7171,,MIC,128 µg/mL
COC(=O)c1cc(-c2cccc(NC(=S)Nc3ccc(F)cc3F)c2)on1,Mycobacteroides chelonae,"microbial growth, broth dilution",ATCC35752,48 h,MIC,16 µg/mL
O=c1c2ccccc2nc(/C=C/c2ccccc2)n1-c1cccc(O)c1,Enterococcus faecium,"microbial growth, broth dilution",NCTC7171,,MIC,32 µg/mL
Cc1cc(Cc2ccccc2)n(O)c(=O)c1,Candida albicans,microbial growth,ATCC90028,,MIC80,1.2 µM
N#Cc1ccc(/C=C/c2nc3ccccc3c(=O)n2-c2cc[nH]n2)cc1,Enterococcus faecium,"microbial growth, broth dilution",NCTC7171,,MIC,> 128 µg/mL
CC(=O)Oc1cccc2c1[nH]c1c(C3=C[C@@]4(OC(C)=O)CC/C=C\CCCCN5CC[C@@H]3[C@]3(C[C@@H]6/C=C\CCCCN6[C@H]34)C5)nccc12,Mycobacterium intracellulare,microbial killing,,,MBC,> 20 µg/mL
Cc1nc(N)sc1-c1ccnc(Nc2ccc(N3CCOCC3)cc2)n1,Plasmodium berghei,"parasite growth, luciferase",human,liver stage,IC50,460 nM
COC(=O)c1cc(-c2cccc(NC(=S)Nc3ccc(Cl)cc3)c2)on1,Mycobacteroides chelonae,"microbial growth, broth dilution",ATCC35752,48 h,MIC,> 64 µg/mL
Cc1ccc(-c2nc3ccccc3c(=O)n2-c2cccc(O)c2)cc1,Enterococcus faecium,"microbial growth, broth dilution",NCTC7171,,MIC,> 128 µg/mL
COC(=O)c1cc(-c2cccc(NC(=O)Nc3ccccc3OC)c2)on1,Mycobacteroides chelonae,"microbial growth, broth dilution",ATCC35752,48 h,MIC,> 64 µg/mL
O=C(O)CSc1ncnc2cc(-c3cc4ccccc4s3)sc12,Murine coronavirus,viral replication,,"1 µM, 10 h",inhibition,-36%
COC(=O)c1cc(-c2cccc(NC(=S)Nc3cccc(Br)c3)c2)on1,Mycobacteroides chelonae,"microbial growth, broth dilution",ATCC35752,48 h,MIC,> 64 µg/mL
O=c1c2ccccc2nc(/C=C/c2cccc(F)c2)n1-c1cccc(O)c1,Enterococcus faecium,"microbial growth, broth dilution",NCTC7171,,MIC,32 µg/mL
CN(C)C(=O)/C(C#N)=C/c1ccc(-c2nc3cnc4[nH]ccc4c3n2C2CCCCC2)o1,Murine coronavirus,viral replication,,"1 µM, 10 h",inhibition,36%
